According to ChEMBL document CHEMBL3259570, “4-([1,2,4]Triazolo[1,5-a]pyridin-6-yl)-5(3)-(6-methylpyridin-2-yl)imidazole and -pyrazole derivatives as potent and selective inhibitors of transforming growth factor-β type I receptor kinase” (Bioorg Med Chem, 2014):

Tests used:
TGF-beta receptor type-1 = target: T1, TGF-beta receptor type-1 (Homo sapiens, UniProt P36897); test: Inhibition of GST-fused recombinant human ALK5 expressed in baculovirus-infected insect Sf9 cells using casein as substrate by radioisotope-based assay
T1 sequence (P36897 whole entry): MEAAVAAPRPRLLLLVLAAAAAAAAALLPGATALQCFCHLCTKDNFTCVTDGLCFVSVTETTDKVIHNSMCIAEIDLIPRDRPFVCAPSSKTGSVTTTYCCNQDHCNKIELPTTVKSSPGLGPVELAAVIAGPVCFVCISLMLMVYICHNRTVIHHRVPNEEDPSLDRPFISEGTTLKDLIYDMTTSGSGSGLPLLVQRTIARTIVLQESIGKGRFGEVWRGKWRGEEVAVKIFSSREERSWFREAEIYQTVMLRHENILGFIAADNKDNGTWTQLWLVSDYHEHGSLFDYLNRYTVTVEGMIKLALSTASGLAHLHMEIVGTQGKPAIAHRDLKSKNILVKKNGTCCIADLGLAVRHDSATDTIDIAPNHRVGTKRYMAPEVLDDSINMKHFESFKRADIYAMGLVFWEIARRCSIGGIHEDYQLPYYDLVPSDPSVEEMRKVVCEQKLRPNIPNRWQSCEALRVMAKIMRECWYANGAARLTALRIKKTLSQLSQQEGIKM

[1] = target: Mitogen-activated protein kinase 14 (Homo sapiens, UniProt Q16539); test: Inhibition of recombinant human p38-alpha expressed in Escherichia coli using ATF2 as substrate by radioisotope-based assay
Homo sapiens = organism: Homo sapiens; test: Selectivity index, ratio of IC50 for recombinant human p38-alpha to IC50 for GST-fused recombinant human ALK5
How it was run: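 Ratio of p38α IC50 to ALK5 IC50. ALK5 was a human recombinant GST-fusion protein expressed in Sf9 insect cells via baculovirus. p38α was […] human recombinant protein expressed in E. coli and purified on Ni-NTA agarose. Both were run in a radioisotopic ³³P protein kinase assay (³³PanQinase), with casein as the ALK5 substrate and ATF2 as the p38α substrate.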

Plasma [2] = test: Drug level in rat plasma treated with [14C]-EW-7197, po by LC-MS analysis; format: ADME, organism-based; settings: in vivo
[3] = Drug level in rat feces treated with [14C]-EW-7197, po by LC-MS analysis; format: ADME, organism-based; settings: in vivo
[4] = Drug level in rat urine treated with [14C]-EW-7197, po by LC-MS analysis; format: ADME, organism-based; settings: in vivo
[5] = Retention time of the compound in rat bile treated with [14C]-EW-7197, po by LC-MS analysis; format: ADME, organism-based
Plasma [6] = test: Retention time of the compound in rat plasma treated with [14C]-EW-7197, po by LC-MS analysis; format: ADME, organism-based
[7] = Drug level in rat bile treated with [14C]-EW-7197, po by LC-MS analysis; format: ADME, organism-based; settings: in vivo
[8] = Retention time of the compound in rat urine treated with [14C]-EW-7197, po by LC-MS analysis; format: ADME, organism-based
[9] = target: T2, TGF-beta receptor type-1 (Homo sapiens) (UniProt P36897); test: Potency index, ratio of SB-505124 IC50 to compound IC50 for GST-fused recombinant human ALK5 expressed in baculovirus-infected insect Sf9 cells
T2 sequence (whole entry): T1 sequence (P36897 whole entry)

Plasma [10] = test: Retention time of the compound in po dosed rat plasma by LC-MS analysis; format: ADME, organism-based; settings: in vivo
[11] = Drug metabolism in po dosed rat feces assessed as formation of (4-([1,2,4]triazolo[1,5-a]pyridin-6-yl)-5-(6-methylpyridin-2-yl)-1H-imidazol-2-yl)methanol by LC-MS analysis; format: ADME, organism-based; settings: in vivo
Plasma [12] = test: Drug metabolism in po dosed rat plasma assessed as formation of 4-([1,2,4]triazolo[1,5-a]pyridin-6-yl)-5-(6-methylpyridin-2-yl)-1H-imidazole-2-carbaldehyde by LC-MS analysis; format: ADME, organism-based; settings: in vivo
[13] = Drug metabolism in po dosed rat bile assessed as formation of 4-([1,2,4]triazolo[1,5-a]pyridin-6-yl)-5-(6-methylpyridin-2-yl)-1H-imidazole-2-carboxylic acid by LC-MS analysis; format: ADME, organism-based; settings: in vivo
[14] = Drug metabolism in po dosed rat feces assessed as formation of 4-([1,2,4]triazolo[1,5-a]pyridin-6-yl)-5-(6-methylpyridin-2-yl)-1H-imidazole-2-carboxylic acid by LC-MS analysis; format: ADME, organism-based; settings: in vivo
[15] = Drug metabolism in po dosed rat urine assessed as formation of 4-([1,2,4]triazolo[1,5-a]pyridin-6-yl)-5-(6-methylpyridin-2-yl)-1H-imidazole-2-carboxylic acid by LC-MS analysis; format: ADME, organism-based; settings: in vivo
Plasma [16] = test: Drug metabolism in po dosed rat plasma assessed as formation of 4-([1,2,4]triazolo[1,5-a]pyridin-6-yl)-5-(6-methylpyridin-2-yl)-1H-imidazole-2-carboxylic acid by LC-MS analysis; format: ADME, organism-based; settings: in vivo
[17] = Drug metabolism in po dosed rat bile assessed as formation of 4-([1,2,4]triazolo[1,5-a]pyridin-6-yl)-5-(6-methylpyridin-2-yl)-1H-imidazole-2-carbaldehyde by LC-MS analysis; format: ADME, organism-based; settings: in vivo
Plasma [18] = test: Drug metabolism in po dosed rat plasma assessed as formation of (4-([1,2,4]triazolo[1,5-a]pyridin-6-yl)-5-(6-methylpyridin-2-yl)-1H-imidazol-2-yl)methanol by LC-MS analysis; format: ADME, organism-based; settings: in vivo
[19] = Drug metabolism in po dosed rat urine assessed as formation of 4-([1,2,4]triazolo[1,5-a]pyridin-6-yl)-5-(6-methylpyridin-2-yl)-1H-imidazol-2-ol by LC-MS analysis; format: ADME, organism-based; settings: in vivo
[20] = Drug metabolism in po dosed rat urine assessed as formation of (4-([1,2,4]triazolo[1,5-a]pyridin-6-yl)-5-(6-methylpyridin-2-yl)-1H-imidazol-2-yl)methanol by LC-MS analysis; format: ADME, organism-based; settings: in vivo
[21] = Drug metabolism in po dosed rat feces assessed as formation of 4-([1,2,4]triazolo[1,5-a]pyridin-6-yl)-5-(6-methylpyridin-2-yl)-1H-imidazole-2-carbaldehyde by LC-MS analysis; format: ADME, organism-based; settings: in vivo

Sequence of Mitogen-activated protein kinase 14 (Q16539 whole entry, the tested form may be a part): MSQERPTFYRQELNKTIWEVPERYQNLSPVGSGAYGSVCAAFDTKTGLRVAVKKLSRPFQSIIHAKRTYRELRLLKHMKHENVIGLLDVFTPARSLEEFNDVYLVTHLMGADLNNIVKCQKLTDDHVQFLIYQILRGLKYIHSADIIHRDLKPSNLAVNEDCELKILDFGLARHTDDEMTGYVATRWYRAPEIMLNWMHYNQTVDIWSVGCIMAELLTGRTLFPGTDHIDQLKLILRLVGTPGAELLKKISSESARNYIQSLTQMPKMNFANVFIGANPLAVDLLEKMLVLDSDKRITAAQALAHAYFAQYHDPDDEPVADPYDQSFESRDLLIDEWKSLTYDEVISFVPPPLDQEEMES

IC50 (TGF-beta receptor type-1)	IC50 [1]	Ratio IC50 (Homo sapiens)	Compound	further results
48 nM	3770 nM	79	Cc1cccc(-c2[nH]c(CNC(=S)c3ccccc3)nc2-c2ccc3ncnn3c2)n1	–
–	–	–	Cc1cccc(-c2[nH]c(CO)nc2-c2ccc3ncnn3c2)n1	Drug metabolism (Plasma [2]): metabolite_detected; Drug metabolism [3]: metabolite_detected; Drug metabolism [4]: metabolite_detected; Retention_time [5]: 53.65 min
27 nM	1050 nM	39	Cc1cccc(-c2[nH]c(CNC(=S)c3ccccc3F)nc2-c2ccc3ncnn3c2)n1	–
78 nM	> 10000 nM	> 128	Cc1cccc(-c2nn(CC(=O)Nc3ccccc3)cc2-c2ccc3ncnn3c2)n1	–
36 nM	> 10000 nM	> 278	Cc1cccc(-c2nn(CC(=O)Nc3cccc(C(N)=O)c3)cc2-c2ccc3ncnn3c2)n1	–
29 nM	5210 nM	180	Cc1cccc(-c2nn(CC(=S)Nc3ccccc3F)cc2-c2ccc3ncnn3c2)n1	–
57 nM	> 10000 nM	> 175	Cc1cccc(-c2[nH]c(CNC(=O)c3ccccc3)nc2-c2ccc3ncnn3c2)n1	–
–	–	–	Cc1cccc(-c2[nH]c(C(=O)O)nc2-c2ccc3ncnn3c2)n1	Retention_time (Plasma [6]): 24.43 min; Drug metabolism [3]: metabolite_detected; Drug metabolism [7]: metabolite_detected; Drug metabolism [4]: metabolite_detected
106 nM	> 10000 nM	> 94	Cc1cccc(-c2[nH]c(CNC(=O)c3cccc(C(N)=O)c3)nc2-c2ccc3ncnn3c2)n1	–
–	–	–	Cc1cccc(-c2[nH]c(C=O)nc2-c2ccc3ncnn3c2)n1	Drug metabolism (Plasma [2]): metabolite_detected; Retention_time [8]: 62.37 min; Drug metabolism [3]: metabolite_detected; Drug metabolism [7]: metabolite_detected
–	–	–	Cc1cccc(-c2[nH]c(CN)nc2-c2ccc3ncnn3c2)n1	Retention_time [5]: 68.77 min
18 nM	5110 nM	284	Cc1cccc(-c2nn(CC(=S)Nc3cccc(C#N)c3)cc2-c2ccc3ncnn3c2)n1	Ratio IC50 [9]: 3
–	–	28	Cc1cccc(-c2[nH]c(Cc3cccc(C(N)=O)c3)nc2-c2ccc3nccnc3c2)n1	–
85 nM	> 10000 nM	> 118	Cc1cccc(-c2nn(CC(=O)Nc3ccccc3F)cc2-c2ccc3ncnn3c2)n1	–
90 nM	> 10000 nM	> 111	Cc1cccc(-c2[nH]c(CNC(=O)c3cccc(C#N)c3)nc2-c2ccc3ncnn3c2)n1	–
37 nM	> 10000 nM	> 270	Cc1cccc(-c2[nH]c(CNC(=O)c3ccccc3F)nc2-c2ccc3ncnn3c2)n1	–
36 nM	1490 nM	41	Cc1cccc(-c2[nH]c(CNC(=S)c3cccc(C#N)c3)nc2-c2ccc3ncnn3c2)n1	–
22 nM	2830 nM	129	Cc1cccc(-c2[nH]c(CNC(=S)c3cccc(C(N)=O)c3)nc2-c2ccc3ncnn3c2)n1	–
–	–	–	Cc1cccc(-c2[nH]c(CNc3ccccc3F)nc2-c2ccc3ncnn3c2)n1 [VACTOSERTIB]	Retention_time (Plasma [10]): 71.53 min; Drug metabolism [11]: metabolite_detected; Drug metabolism (Plasma [12]): metabolite_detected; Drug metabolism [13]: metabolite_detected; Drug metabolism [14]: metabolite_detected; Drug metabolism [15]: metabolite_detected; Drug metabolism (Plasma [16]): metabolite_detected; Drug metabolism [17]: metabolite_detected; Drug metabolism (Plasma [18]): metabolite_detected; Drug metabolism [19]: metabolite_detected; Drug metabolism [20]: metabolite_detected; Drug metabolism [21]: metabolite_detected
–	–	–	Cc1cccc(-c2[nH]c(O)nc2-c2ccc3ncnn3c2)n1	Drug metabolism [4]: metabolite_detected; Retention_time [5]: 54.56 min
27 nM	> 10000 nM	> 370	Cc1cccc(-c2nn(CC(=O)Nc3cccc(C#N)c3)cc2-c2ccc3ncnn3c2)n1	–
